Test results as given in ChEMBL document CHEMBL3124788, “Identification of human presequence protease (hPreP) agonists for the treatment of Alzheimer's disease” (Eur J Med Chem, 2014).
pEC50: −log10 of the molar value. Activity calls are given as the source filed them. The calls are words filed in the database; no cut-off is given here.

Legend:
[1] = target: T1, Presequence protease, mitochondrial (Homo sapiens) (UniProt Q5JRX3); test: Agonist activity at human PreP assessed as degradation of fluorogenic substrate V at 1 uM measured for 10 mins by fluorometric analysis
T1 sequence (whole entry): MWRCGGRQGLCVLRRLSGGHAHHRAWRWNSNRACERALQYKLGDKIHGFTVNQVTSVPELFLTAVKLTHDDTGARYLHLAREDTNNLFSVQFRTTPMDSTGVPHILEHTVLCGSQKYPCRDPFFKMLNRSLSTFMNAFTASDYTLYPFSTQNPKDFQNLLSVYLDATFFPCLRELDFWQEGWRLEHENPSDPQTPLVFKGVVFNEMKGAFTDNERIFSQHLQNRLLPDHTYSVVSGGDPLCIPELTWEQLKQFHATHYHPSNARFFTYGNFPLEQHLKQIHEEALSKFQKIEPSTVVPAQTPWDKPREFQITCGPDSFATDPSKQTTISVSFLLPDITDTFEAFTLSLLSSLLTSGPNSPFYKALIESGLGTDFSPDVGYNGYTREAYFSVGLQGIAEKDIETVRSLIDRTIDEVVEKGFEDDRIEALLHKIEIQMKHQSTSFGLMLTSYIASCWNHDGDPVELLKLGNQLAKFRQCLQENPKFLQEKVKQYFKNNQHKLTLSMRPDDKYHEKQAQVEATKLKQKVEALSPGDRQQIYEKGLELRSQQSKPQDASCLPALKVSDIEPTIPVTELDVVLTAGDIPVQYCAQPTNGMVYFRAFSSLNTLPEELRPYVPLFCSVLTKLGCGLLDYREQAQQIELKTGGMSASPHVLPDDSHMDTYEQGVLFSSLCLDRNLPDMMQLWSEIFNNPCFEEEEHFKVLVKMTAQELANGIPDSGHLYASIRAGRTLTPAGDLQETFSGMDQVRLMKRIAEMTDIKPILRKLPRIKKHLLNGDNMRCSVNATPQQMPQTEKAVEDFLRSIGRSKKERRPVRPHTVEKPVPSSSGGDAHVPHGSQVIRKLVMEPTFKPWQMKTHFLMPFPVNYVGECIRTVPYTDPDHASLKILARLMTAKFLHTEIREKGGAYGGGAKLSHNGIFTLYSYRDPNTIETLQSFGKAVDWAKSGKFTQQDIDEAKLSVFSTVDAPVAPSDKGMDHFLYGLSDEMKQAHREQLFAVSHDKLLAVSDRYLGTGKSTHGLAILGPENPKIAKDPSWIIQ

[2] = target: T1, Presequence protease, mitochondrial (Homo sapiens); test: Agonist activity at human PreP assessed as degradation of ATP synthase pF1beta subunit (2 to 54) after 2.5 hrs by Immunoblotting assay
[3] = target: T1, Presequence protease, mitochondrial (Homo sapiens); test: Agonist activity at human PreP assessed as degradation of biotin-labeled amyloid beta (1 to 42) up to 1 uM after 2.5 hrs by Immunoblotting assay
In short: (§1)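 Biotin-labeled Aβ(1–42) (0.02 μg) incubated 2.5 h with 1 μg purified hPreP in 20 mM HEPES-KOH pH 8.0 with 10 mM MgCl2, compound 0.00001–100 μM. Products were run on 12% Bis-Tris gel and transferred to nitrocellulose. Membrane dried and blocked in 2% milk-PBS, then probed with ExtrAvidin peroxidase and ECL. Degradation measured relative to enzyme alone. EC50 from nonlinear log(agonist) vs normalized response regression.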

[4] = target: T1, Presequence protease, mitochondrial (Homo sapiens); test: Agonist activity at human PreP assessed as degradation of ATP synthase pF1beta subunit (2 to 54) at 1 uM after 2.5 hrs by Immunoblotting assay
[5] = target: T2, Presequence protease, mitochondrial (Homo sapiens, UniProt Q5JRX3); test: Agonist activity at human PreP assessed as degradation of fluorogenic substrate V measured for 10 mins by fluorometric analysis
T2 sequence (Q5JRX3 whole entry): T1 sequence (whole entry)

[6] = target: T2, Presequence protease, mitochondrial; test: Agonist activity at human PreP assessed as degradation of ATP synthase pF1beta subunit (2 to 56) after 2.5 hrs by Immunoblotting assay; conditions: in the assay text read “(2 to 54)” for “(2 to 56)”
In short: (§2)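 Purified human PreP (1 μg) incubated with biotin-labeled pF1β (2–54) presequence peptide (0.02 μg) in 20 mM HEPES-KOH pH 8.0, 10 mM MgCl2, with compound at 0.00001–100 μM, for 2.5 h. Reactions were stopped with sample buffer and resolved on 12% Bis-Tris gel. Blot probed with anti-F1β (1:2000), HRP anti-rabbit, ECL. Bands quantified by densitometry versus hPreP alone. EC50 from nonlinear log(agonist) vs normalized response fit.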

[7] = target: T1, Presequence protease, mitochondrial (Homo sapiens); test: (§3) Agonist activity at human PreP assessed as degradation of biotin-labeled amyloid beta (1 to 42) after 2.5 hrs by Immunoblotting assay; in short: as §1
[8] = target: T2, Presequence protease, mitochondrial; test: as §3; in short: as §1
[9] = target: T1, Presequence protease, mitochondrial (Homo sapiens); test: Agonist activity at human PreP assessed as degradation of ATP synthase pF1beta subunit (2 to 56) after 2.5 hrs by Immunoblotting assay relative to control; conditions: in the assay text read “(2 to 54)” for “(2 to 56)”; in short: as §2
[10] = target: T1, Presequence protease, mitochondrial (Homo sapiens); test: Agonist activity at human PreP assessed as degradation of biotin-labeled amyloid beta (1 to 42) after 2.5 hrs by Immunoblotting assay relative to control; in short: as §1

fold change (FC) [1]: 1.8
Activity [2]: Dose-dependent effect
Activity [3]: Active
Activity [4]: Active
pEC50 [5]: 7.24
pEC50 [6]: 6.22
Activity [7]: Dose-dependent effect
pEC50 [8]: 6.40
Activity [9]: 55%
Activity [10]: 54%
Structure (SMILES): O=[N+]([O-])c1ccc2c(c1)N(Cc1cc(Br)ccc1O)C(c1cc(Br)ccc1O)N2Cc1cc(Br)ccc1O (stereo not given)
